Data taken from ChEMBL document CHEMBL5058577, “EUbOPEN Chemogenomics Library 2 (Multiplex)” (2022).

Tested on: HEK-293T
Test: Multiplex assay against HEK293T
Type: toxicity, cell-based
Details: human
Summary of the method: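 Values for tubulin, mitochondrial-mass and membrane-permeability phenotypes are per cents of cells with healthy nuclei. These cells were identified by CellPathfinder machine-learning gating of live cells that had been stained at seeding with Hoechst33342, BioTracker Green Microtubule Cytoskeleton Dye, MitoTracker Red and Annexin V Alexa Fluor 680 and imaged on a CQ1 microscope at 37°C and 5% CO2 after compound addition. The gating first set Hoechst high-intensity objects apart from normal cells, then split normal cells into healthy, pyknosed or fragmented nuclei, and pyknosed cells into mitotic or apoptotic.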

[1] = 12 h, 1 µM, compound concentration 1 uM, replicate 1
[2] = 12 h, 1 µM, compound concentration 1 uM, replicate 2
[3] = 12 h, 10 µM, compound concentration 10 uM, replicate 1
[4] = 12 h, 10 µM, compound concentration 10 uM, replicate 2
[5] = 24 h, 1 µM, compound concentration 1 uM, replicate 1
[6] = 24 h, 1 µM, compound concentration 1 uM, replicate 2
[7] = 24 h, 10 µM, compound concentration 10 uM, replicate 1
[8] = 24 h, 10 µM, compound concentration 10 uM, replicate 2
[9] = 48 h, 1 µM, compound concentration 1 uM, replicate 1
[10] = 48 h, 1 µM, compound concentration 1 uM, replicate 2
[11] = 48 h, 10 µM, compound concentration 10 uM, replicate 1
[12] = 48 h, 10 µM, compound concentration 10 uM, replicate 2

CC(C)(O)C(=O)N1CCN(c2ccc(C(F)(F)F)c(C3=C(c4c[nH]c5ccccc45)C(=O)NC3=O)c2)CC1
Population Apoptotic (%) [1]: 33%
Population Fragmented Nuclei (%) [1]: 4%
Population Healthy Nuclei (%) [1]: 78%
Population Hoechst High Intensity Objects (%) [1]: 8%
Population Membrane Permeable-Phenotype (%) [1]: 0%
Population Mitochondria Different-Phenotype (%) [1]: 43%
Population Mitotic Cells (%) [1]: 66%
Population Normal (%) [1]: 91%
Population Pyknosed Nuclei (%) [1]: 16%
Population Tubulin-Different-Phenotype (%) [1]: 28%
Total Cell Count [1]: 381
Population Apoptotic (%) [2]: 46%
Population Fragmented Nuclei (%) [2]: 5%
Population Healthy Nuclei (%) [2]: 76%
Population Hoechst High Intensity Objects (%) [2]: 7%
Population Mitochondria Different-Phenotype (%) [2]: 58%
Population Mitotic Cells (%) [2]: 53%
Population Normal (%) [2]: 92%
Population Pyknosed Nuclei (%) [2]: 17%
Population Tubulin-Different-Phenotype (%) [2]: 30%
Total Cell Count [2]: 293
Population Apoptotic (%) [3]: 51%
Population Fragmented Nuclei (%) [3]: 4%
Population Healthy Nuclei (%) [3]: 74%
Population Hoechst High Intensity Objects (%) [3]: 10%
Population Membrane Permeable-Phenotype (%) [3]: 0%
Population Mitochondria Different-Phenotype (%) [3]: 61%
Population Mitotic Cells (%) [3]: 48%
Population Normal (%) [3]: 89%
Population Pyknosed Nuclei (%) [3]: 20%
Population Tubulin-Different-Phenotype (%) [3]: 62%
Total Cell Count [3]: 338
Population Apoptotic (%) [4]: 72%
Population Fragmented Nuclei (%) [4]: 3%
Population Healthy Nuclei (%) [4]: 75%
Population Hoechst High Intensity Objects (%) [4]: 7%
Population Mitochondria Different-Phenotype (%) [4]: 90%
Population Mitotic Cells (%) [4]: 27%
Population Normal (%) [4]: 92%
Population Pyknosed Nuclei (%) [4]: 21%
Population Tubulin-Different-Phenotype (%) [4]: 63%
Total Cell Count [4]: 203
Population Apoptotic (%) [5]: 33%
Population Fragmented Nuclei (%) [5]: 8%
Population Healthy Nuclei (%) [5]: 74%
Population Hoechst High Intensity Objects (%) [5]: 5%
Population Membrane Permeable-Phenotype (%) [5]: 0%
Population Mitochondria Different-Phenotype (%) [5]: 32%
Population Mitotic Cells (%) [5]: 66%
Population Normal (%) [5]: 94%
Population Pyknosed Nuclei (%) [5]: 17%
Population Tubulin-Different-Phenotype (%) [5]: 19%
Total Cell Count [5]: 469
Population Apoptotic (%) [6]: 29%
Population Fragmented Nuclei (%) [6]: 5%
Population Healthy Nuclei (%) [6]: 79%
Population Mitochondria Different-Phenotype (%) [6]: 48%
Population Mitotic Cells (%) [6]: 70%
Population Pyknosed Nuclei (%) [6]: 14%
Total Cell Count [6]: 335
Population Apoptotic (%) [7]: 45%
Population Fragmented Nuclei (%) [7]: 6%
Population Healthy Nuclei (%) [7]: 71%
Population Hoechst High Intensity Objects (%) [7]: 4%
Population Membrane Permeable-Phenotype (%) [7]: 1%
Population Mitochondria Different-Phenotype (%) [7]: 48%
Population Mitotic Cells (%) [7]: 54%
Population Normal (%) [7]: 95%
Population Pyknosed Nuclei (%) [7]: 22%
Population Tubulin-Different-Phenotype (%) [7]: 43%
Total Cell Count [7]: 387
Population Apoptotic (%) [8]: 66%
Population Fragmented Nuclei (%) [8]: 2%
Population Hoechst High Intensity Objects (%) [8]: 7%
Population Membrane Permeable-Phenotype (%) [8]: 0%
Population Mitochondria Different-Phenotype (%) [8]: 84%
Population Mitotic Cells (%) [8]: 34%
Population Normal (%) [8]: 92%
Population Pyknosed Nuclei (%) [8]: 25%
Population Tubulin-Different-Phenotype (%) [8]: 60%
Total Cell Count [8]: 212
Population Apoptotic (%) [9]: 25%
Population Fragmented Nuclei (%) [9]: 9%
Population Healthy Nuclei (%) [9]: 79%
Population Hoechst High Intensity Objects (%) [9]: 2%
Population Membrane Permeable-Phenotype (%) [9]: 0%
Population Mitochondria Different-Phenotype (%) [9]: 21%
Population Mitotic Cells (%) [9]: 74%
Population Normal (%) [9]: 97%
Population Pyknosed Nuclei (%) [9]: 10%
Population Tubulin-Different-Phenotype (%) [9]: 14%
Total Cell Count [9]: 780
Population Apoptotic (%) [10]: 27%
Population Fragmented Nuclei (%) [10]: 10%
Population Hoechst High Intensity Objects (%) [10]: 5%
Population Mitochondria Different-Phenotype (%) [10]: 29%
Population Mitotic Cells (%) [10]: 72%
Population Normal (%) [10]: 94%
Population Tubulin-Different-Phenotype (%) [10]: 15%
Total Cell Count [10]: 571
Population Apoptotic (%) [11]: 54%
Population Fragmented Nuclei (%) [11]: 8%
Population Healthy Nuclei (%) [11]: 71%
Population Hoechst High Intensity Objects (%) [11]: 8%
Population Membrane Permeable-Phenotype (%) [11]: 0%
Population Mitochondria Different-Phenotype (%) [11]: 53%
Population Mitotic Cells (%) [11]: 45%
Population Normal (%) [11]: 91%
Population Pyknosed Nuclei (%) [11]: 19%
Population Tubulin-Different-Phenotype (%) [11]: 25%
Total Cell Count [11]: 467
Population Apoptotic (%) [12]: 78%
Population Fragmented Nuclei (%) [12]: 9%
Population Mitochondria Different-Phenotype (%) [12]: 71%
Population Mitotic Cells (%) [12]: 21%
Population Tubulin-Different-Phenotype (%) [12]: 40%
Total Cell Count [12]: 227

C=CCN1C[C@H](C(=O)N(CCCN(C)C)C(=O)NCC)C[C@@H]2c3cccc4[nH]cc(c34)C[C@H]21 [CABERGOLINE]
Population Apoptotic (%) [1]: 36%
Population Fragmented Nuclei (%) [1]: 4%
Population Healthy Nuclei (%) [1]: 76%
Population Hoechst High Intensity Objects (%) [1]: 8%
Population Membrane Permeable-Phenotype (%) [1]: 0%
Population Mitochondria Different-Phenotype (%) [1]: 51%
Population Mitotic Cells (%) [1]: 63%
Population Normal (%) [1]: 91%
Population Pyknosed Nuclei (%) [1]: 18%
Population Tubulin-Different-Phenotype (%) [1]: 41%
Total Cell Count [1]: 370
Population Apoptotic (%) [2]: 37%
Population Fragmented Nuclei (%) [2]: 5%
Population Healthy Nuclei (%) [2]: 79%
Population Mitochondria Different-Phenotype (%) [2]: 68%
Population Mitotic Cells (%) [2]: 62%
Population Pyknosed Nuclei (%) [2]: 14%
Population Tubulin-Different-Phenotype (%) [2]: 24%
Total Cell Count [2]: 322
Population Apoptotic (%) [3]: 53%
Population Fragmented Nuclei (%) [3]: 8%
Population Healthy Nuclei (%) [3]: 76%
Population Hoechst High Intensity Objects (%) [3]: 12%
Population Membrane Permeable-Phenotype (%) [3]: 0%
Population Mitochondria Different-Phenotype (%) [3]: 65%
Population Mitotic Cells (%) [3]: 46%
Population Normal (%) [3]: 87%
Population Pyknosed Nuclei (%) [3]: 14%
Population Tubulin-Different-Phenotype (%) [3]: 54%
Total Cell Count [3]: 438
Population Apoptotic (%) [4]: 60%
Population Fragmented Nuclei (%) [4]: 6%
Population Healthy Nuclei (%) [4]: 78%
Population Hoechst High Intensity Objects (%) [4]: 8%
Population Mitochondria Different-Phenotype (%) [4]: 81%
Population Mitotic Cells (%) [4]: 40%
Population Normal (%) [4]: 91%
Population Tubulin-Different-Phenotype (%) [4]: 55%
Total Cell Count [4]: 371
Population Apoptotic (%) [5]: 43%
Population Fragmented Nuclei (%) [5]: 9%
Population Healthy Nuclei (%) [5]: 80%
Population Hoechst High Intensity Objects (%) [5]: 4%
Population Membrane Permeable-Phenotype (%) [5]: 1%
Population Mitochondria Different-Phenotype (%) [5]: 29%
Population Mitotic Cells (%) [5]: 56%
Population Normal (%) [5]: 95%
Population Pyknosed Nuclei (%) [5]: 10%
Population Tubulin-Different-Phenotype (%) [5]: 20%
Total Cell Count [5]: 512
Population Apoptotic (%) [6]: 40%
Population Fragmented Nuclei (%) [6]: 6%
Population Healthy Nuclei (%) [6]: 83%
Population Hoechst High Intensity Objects (%) [6]: 6%
Population Membrane Permeable-Phenotype (%) [6]: 0%
Population Mitochondria Different-Phenotype (%) [6]: 46%
Population Mitotic Cells (%) [6]: 59%
Population Normal (%) [6]: 93%
Population Pyknosed Nuclei (%) [6]: 9%
Population Tubulin-Different-Phenotype (%) [6]: 19%
Total Cell Count [6]: 406
Population Apoptotic (%) [7]: 37%
Population Fragmented Nuclei (%) [7]: 10%
Population Healthy Nuclei (%) [7]: 77%
Population Hoechst High Intensity Objects (%) [7]: 8%
Population Membrane Permeable-Phenotype (%) [7]: 0%
Population Mitochondria Different-Phenotype (%) [7]: 51%
Population Mitotic Cells (%) [7]: 62%
Population Normal (%) [7]: 91%
Population Pyknosed Nuclei (%) [7]: 11%
Population Tubulin-Different-Phenotype (%) [7]: 48%
Total Cell Count [7]: 556
Population Apoptotic (%) [8]: 42%
Population Healthy Nuclei (%) [8]: 79%
Population Hoechst High Intensity Objects (%) [8]: 12%
Population Mitochondria Different-Phenotype (%) [8]: 64%
Population Mitotic Cells (%) [8]: 57%
Population Normal (%) [8]: 87%
Population Pyknosed Nuclei (%) [8]: 9%
Population Tubulin-Different-Phenotype (%) [8]: 43%
Total Cell Count [8]: 425
Population Apoptotic (%) [9]: 13%
Population Fragmented Nuclei (%) [9]: 12%
Population Healthy Nuclei (%) [9]: 80%
Population Hoechst High Intensity Objects (%) [9]: 4%
Population Membrane Permeable-Phenotype (%) [9]: 1%
Population Mitochondria Different-Phenotype (%) [9]: 21%
Population Mitotic Cells (%) [9]: 86%
Population Normal (%) [9]: 95%
Population Pyknosed Nuclei (%) [9]: 7%
Population Tubulin-Different-Phenotype (%) [9]: 16%
Total Cell Count [9]: 763
Population Apoptotic (%) [10]: 35%
Population Fragmented Nuclei (%) [10]: 11%
Population Healthy Nuclei (%) [10]: 81%
Population Hoechst High Intensity Objects (%) [10]: 3%
Population Mitochondria Different-Phenotype (%) [10]: 23%
Population Mitotic Cells (%) [10]: 65%
Population Normal (%) [10]: 96%
Population Pyknosed Nuclei (%) [10]: 6%
Population Tubulin-Different-Phenotype (%) [10]: 10%
Total Cell Count [10]: 633
Population Apoptotic (%) [11]: 26%
Population Fragmented Nuclei (%) [11]: 13%
Population Healthy Nuclei (%) [11]: 76%
Population Hoechst High Intensity Objects (%) [11]: 5%
Population Membrane Permeable-Phenotype (%) [11]: 0%
Population Mitochondria Different-Phenotype (%) [11]: 35%
Population Mitotic Cells (%) [11]: 73%
Population Normal (%) [11]: 94%
Population Pyknosed Nuclei (%) [11]: 9%
Population Tubulin-Different-Phenotype (%) [11]: 25%
Total Cell Count [11]: 786
Population Apoptotic (%) [12]: 43%
Population Fragmented Nuclei (%) [12]: 10%
Population Healthy Nuclei (%) [12]: 82%
Population Hoechst High Intensity Objects (%) [12]: 6%
Population Mitochondria Different-Phenotype (%) [12]: 32%
Population Mitotic Cells (%) [12]: 56%
Population Normal (%) [12]: 93%
Population Pyknosed Nuclei (%) [12]: 6%
Population Tubulin-Different-Phenotype (%) [12]: 20%
Total Cell Count [12]: 676
